Test results published in ChEMBL document CHEMBL1124595, “Synthesis and biological activity of 3-substituted imidazo[1,2-a]pyridines as antiulcer agents” (1989).

Tests used:
Type in all cases: functional
Rattus norvegicus [1] = experiment: Antisecretory activity in gastric fistula rat when administered perorally; conditions: Stomach, po
Summary of the method: (§1)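 Chronic gastric fistula rats dosed orally. Activity was taken as percent inhibition of gastric acid secretion. The dose giving 50% inhibition (ED50) was calculated by probit analysis.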

Rattus norvegicus [2] = experiment: Cytoprotective activity in rats when administered 30 mg/kg perorally (Hydrochloric acid as necrotic agent); conditions: route oral
Summary of the method: (§2)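 Food was withheld for 24 h and water for 1½–18 h. Rats were dosed orally (3–12 mL vehicle/kg) 60 min before 0.75 N HCl, 3.0 mL/kg by gavage. They were killed 60 min after insult, and the stomach was opened along the greater curvature and photographed. Lesion area score ÷4 gave mm²; group mean was compared with controls as % inhibition. Five animals per dose, standard error.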

Rattus norvegicus [3] = experiment: Cytoprotective activity in rat when administered 30 mg/kg perorally (Ethyl alcohol as necrotic agent); conditions: route oral
Summary of the method: as §2, with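 “100% ethanol,” for “0.75 N HCl,”, “lesser” for “greater”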

Rattus norvegicus [4] = experiment: Cytoprotective activity in rat when administered 50 mg/kg perorally (Ethyl alcohol as necrotic agent); conditions: route oral
Summary of the method: as §2, with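 “100% ethanol,” for “0.75 N HCl,”, “lesser” for “greater”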

Rattus norvegicus [5] = experiment: Cytoprotective activity in rats when administered 50 mg/kg perorally (Hydrochloric acid as necrotic agent); conditions: route oral; summary of the method: as §2
Rattus norvegicus [6] = experiment: Cytoprotective activity in rats when administered 100 mg/kg perorally (Hydrochloric acid as necrotic agent); conditions: route oral; summary of the method: as §2
Rattus norvegicus [7] = experiment: Antisecretory activity in gastric fistula rat when administered per orally; conditions: Stomach, po; summary of the method: as §1
Rattus norvegicus [8] = experiment: Cytoprotective activity in rats when administered 50 mg/kg perorally per orally (Hydrochloric acid as necrotic agent); conditions: route oral; summary of the method: as §2
Rattus norvegicus [9] = experiment: Cytoprotective activity in rats when administered 0.10 mg/kg perorally per orally (Hydrochloric acid as necrotic agent); conditions: route oral; summary of the method: as §2
Rattus norvegicus [10] = experiment: Cytoprotective activity in rat when administered 0.25 mg/kg perorally (Ethyl alcohol as necrotic agent); conditions: route oral
Summary of the method: as §2, with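 “100% ethanol,” for “0.75 N HCl,”, “lesser” for “greater”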

Row | Compound | ED50 (Rattus norvegicus [1]) | inhibition in vivo at 50 mg/kg (Rattus norvegicus [4]) | inhibition in vivo at 50 mg/kg (Rattus norvegicus [5]) | further results
1 | Cc1nc2c(OCc3ccccc3)cccn2c1C(C)SCCNc1nsnc1N (configuration not stated) | > 25 mg/kg | – | – | inhibition in vivo at 30 mg/kg (Rattus norvegicus [2]): 62%; inhibition in vivo at 30 mg/kg (Rattus norvegicus [3]): 84%
2 | Cc1nc2c(OCc3ccccc3)cccn2c1C(C)SCCNc1n[s+]([O-])nc1N (configuration not stated) | > 25 mg/kg | 57% | 57% | –
3 | C/N=C(/NC#N)NCCSCc1c(C)nc2ccccn12 | > 25 mg/kg | – | 60% | inhibition in vivo at 30 mg/kg (Rattus norvegicus [3]): 97%
4 | Cc1nc2c(OCc3ccccc3)cccn2c1CC#N | 0.9 mg/kg | – | – | inhibition in vivo at 100 mg/kg (Rattus norvegicus [6]): 68%; inhibition in vivo at 30 mg/kg (Rattus norvegicus [3]): 90%
5 | Cc1nc2ccccn2c1C(C)SCCNc1nsnc1N (configuration not stated) | > 25 mg/kg | 54% | 51% | –
6 | Cc1nc2ccccn2c1C(C)SCC/N=c1/c(O)c(O)c1=N (configuration not stated) | – | 7% | – | ED50 (Rattus norvegicus [7]): > 25 mg/kg; inhibition in vivo at 50 mg/kg (Rattus norvegicus [8]): 27%
7 | Cc1nc2ccccn2c1CSCCNc1nsnc1N | > 25 mg/kg | 70% | 24% | –
8 | Cc1nc2ccccn2c1CSCC/N=c1/c(O)c(O)c1=N | – | 0% | – | ED50 (Rattus norvegicus [7]): > 25 mg/kg; inhibition in vivo at 50 mg/kg (Rattus norvegicus [8]): 34%
9 | Cc1nc2ccccn2c1CSCCNc1n[s+]([O-])nc1N (configuration not stated) | > 25 mg/kg | 2% | – | –
10 | Cc1nc2ccccn2c1C(C)SCCNc1n[s+]([O-])nc1N (configuration not stated) | > 25 mg/kg | 47% | 36% | –
11 | CCCCC[C@H](O)/C=C/[C@H]1[C@H](O)CC(=O)[C@@H]1C/C=C\CCCC(=O)O [DINOPROSTONE] | – | – | – | ED50 (Rattus norvegicus [7]): 0.83 mg/kg; inhibition in vivo at 0.1 mg/kg (Rattus norvegicus [9]): 70%; inhibition in vivo at 0.25 mg/kg (Rattus norvegicus [10]): 89%
